# sEH inhibitor: inhibitors of human soluble epoxide hydrolase. inhibition, % at 2 µM. 0.34% of 91,000 active. P34913. recombinant human sEH enzymatic activity assay; in the data active = inhibition above about 80%
# Target sequence (P34913 whole entry, looked up): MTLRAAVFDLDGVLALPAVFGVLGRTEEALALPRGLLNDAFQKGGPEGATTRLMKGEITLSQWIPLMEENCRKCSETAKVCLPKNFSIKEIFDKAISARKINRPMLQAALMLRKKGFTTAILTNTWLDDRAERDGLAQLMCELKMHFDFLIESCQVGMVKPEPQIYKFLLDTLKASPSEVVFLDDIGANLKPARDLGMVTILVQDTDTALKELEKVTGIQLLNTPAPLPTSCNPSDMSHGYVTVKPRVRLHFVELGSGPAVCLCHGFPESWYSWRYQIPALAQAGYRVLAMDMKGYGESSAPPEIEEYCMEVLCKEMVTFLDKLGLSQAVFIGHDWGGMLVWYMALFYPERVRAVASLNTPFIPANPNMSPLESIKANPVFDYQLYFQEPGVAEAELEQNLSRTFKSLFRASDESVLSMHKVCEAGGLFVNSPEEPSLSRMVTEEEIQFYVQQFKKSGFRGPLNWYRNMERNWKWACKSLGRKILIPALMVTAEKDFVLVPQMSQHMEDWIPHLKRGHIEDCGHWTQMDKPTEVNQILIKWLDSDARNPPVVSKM
# BB579 growth dn: reduces growth of yeast BB579 in restrictive medium. inhibition, % at 10 µM. 0.51% of 140,000 active. S. cerevisiae BB579 growth, OD615, 48 h. AID 804;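 active = inhibition above a set limit, 3 SD over the mean compound inhibition, cut at about 44% in these data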
#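 Detection: OD615 turbidity measurement; Material: Saccharomyces cerevisiae DeaD strain BB579, replicative lifespan model yeast; Timing: 48 h exposure, 30 °C; Doses: single 10 µM dose; Medium: CSMM-D restrictive synthetic medium containing dextrose (glucose); Controls: amphotericin B at 10 µg/mL as positive control.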
# sEH activator: activators of human soluble epoxide hydrolase; P34913; purified human sEH enzymatic activity, activator screen; activation, % at 2 µM; 0.04% of 91,000 active; AID 717; in the data active = activation above about 37%
# sdo1 growth: restores growth of sdo1-depleted yeast | S. cerevisiae sdo1-depleted JHY4D growth rescue, OD600 30 h; stronger effect = higher value; pdr5 snq2 efflux-pump mutant strain | z-score at 10 µM | 0.21% of 140,000 active;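 active = z-score above 3 at both the 24 hr and the 30 hr optical density reads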
# Yeast lifespan up: yeast lifespan extension. S. cerevisiae growth with nicotinamide, OD615; deaD strain in restrictive glucose medium. inhibition of the nicotinamide effect, % at 10 µM. 0.68% of 130,000 active;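 active = inhibition above a set limit, placed 3 SD over the median of all compounds, cut at about 26% in these data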
#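 Test system – modified budding yeast, DeaD strain · Compound – single dose 10 µM compound, 0.25% DMSO · Times – culture preincubation 4 h, compound exposure 48 h, both 30 °C · Detection – optical density (absorbance) at 615 nm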
# Measles CPE: protection of cells from measles virus. Measles virus-infected cells, CPE protection, absorbance. 1.5% of 140,000 active. protection (pct of control), % at 4 µM. AID 841; in the data active = protection mostly above about 24%, no sharp cut-off; inactive = mostly below about 26%
# Hits are given with their value; n = inactive; x = no result shown. The list is not random: actives were taken first. Their share in the collection is about 3%.
SMILES,sEH inhibitor,BB579 growth dn,sEH activator,sdo1 growth,Yeast lifespan up,Measles CPE
O=c1cc(-c2ccc(Cl)c(Cl)c2)[nH][nH]1,n,n,n,n,n,n
COC(=O)c1cc(NS(=O)(=O)c2ccc(NCc3cccnc3)c([N+](=O)[O-])c2)cc(C(=O)OC)c1,x,n,x,n,n,n
CCN1C(=O)C2C(C1=O)N1C(c3cccs3)C3C(=O)N(CC)C(=O)C3N1C2c1cccs1 (stereo not drawn),n,n,n,n,n,n
CCOC(=O)c1ccc(CNCc2ccc(C)cc2)cc1,x,n,x,n,n,n
Cc1oc(-c2ccc3c(c2)OCCO3)cc1C(=O)O,x,90,x,n,x,n
CCCCC(=O)NC1=C(C(=O)OC)SCC1,x,n,x,n,n,n
Cc1cc(NC(=O)NC2CCCN2S(=O)(=O)c2ccc(Cl)cc2)no1 (stereo not drawn),n,n,n,n,n,n
O=C(O)Cc1cc(I)c(Oc2ccc(O)c(I)c2)c(I)c1,x,66,x,n,31,n
O=C1C[C@@H](c2ccc(O)cc2)Oc2cc(O)cc(O)c21,x,n,x,n,n,31
O=C(O)c1cccc2cccnc12,n,n,n,n,n,n
COc1ccc(C2c3c(oc4ccccc4c3=O)C(=O)N2CCCN2CCOCC2)cc1 (stereo not drawn),n,x,n,x,x,x
CC(=O)OCC(=O)NCC(=O)c1c[nH]c2ccccc12,x,n,x,n,n,n
COc1ccc(-c2cc(=O)oc3cc(OCC(C)=O)ccc23)cc1,x,n,x,n,n,n
c1ccc(CSc2ccc(-c3cccs3)nn2)cc1,x,n,x,n,n,27.7
CC(C)=CC(=O)OCC(=O)Nc1ccccc1Cl,x,n,x,n,n,81
CCN(CC)S(=O)(=O)c1ccc(Cl)c(C(=O)Oc2cccc(-c3cnc4ccccc4n3)c2)c1,n,n,n,n,n,31
COc1cc(C(=O)N2CCC(O)(c3ccccc3)CC2)cc(OC)c1OC,n,n,n,n,n,n
O=C(NCc1ccc2c(c1)OCO2)c1cccs1,x,n,x,n,n,n
O=C(O)CCn1cc(/C=C/C(=O)c2ccc(Cl)cc2)c(-c2ccc(Br)cc2)n1,x,52.3,x,n,n,n
O=C(CSc1nc2cccnc2n1Cc1ccccc1)NC1CCCCC1,n,n,n,n,x,n
FC(F)(F)c1nc(N2CCCC2)ncc1-c1nnnn1-c1ccccc1,n,n,n,n,n,62
C#CCOCCOCCOCCNc1nc(N2CCOCC2)nc(N2CCN(C(=O)[C@H](C)n3cc(CCCN=C(N)N)nn3)CC2)n1,x,n,x,n,n,n
O=C1CC(c2cccc(Cl)c2)CC(O)=C1C=Nc1cccc(Cl)c1 (stereo not drawn),x,n,x,n,28.9,n
COc1ccc(C(=O)N2CCCC2)cc1,n,n,n,n,n,n
O=C(CSc1ccccc1C(=O)O)NCc1ccc(Cl)cc1,x,n,x,n,n,40
SMILES,sEH inhibitor,BB579 growth dn,sEH activator,sdo1 growth,Yeast lifespan up,Measles CPE
Cn1c(=O)n(C)c2cc([N+](=O)[O-])c(N3CCN(S(=O)(=O)c4ccc5ccccc5c4)CC3)cc21,n,n,n,n,n,33
N#Cc1ccc(C(=O)NCC(c2ccco2)N2CCCC2)cc1 (stereo not drawn),n,n,n,n,n,n
O=S(=O)(/N=C(\Sc1ccc(Cl)cc1)c1ccccc1)c1ccccc1,x,88,x,n,n,n
COc1ccc2c(c1)CCc1c(C(=O)Nc3ccc(OC)c(OC)c3)noc1-2,n,n,n,n,n,n
CCOC(=O)COc1ccc2nsnc2c1Cl,x,n,x,n,n,n
Cc1cc(NC(=O)CCSc2ccccc2)ccc1Br,x,n,x,n,n,n
CCCCCCCC(O)CC(CC1CCCCC1)C(=O)NN (stereo not drawn),x,n,x,n,n,n
O=C(CSC1=NCCN1)C1COc2ccccc2O1 (stereo not drawn),x,n,x,n,n,31
O=[N+]([O-])c1ccc(/C=N/n2cnc3ccccc32)s1,x,n,x,n,n,n
S=C(NCCC(c1ccccc1)c1ccccc1)Nc1ccccc1Cl,n,n,n,n,n,n
O=C(C1Cc2ccccc2CN1S(=O)(=O)c1ccc(F)cc1)N1CCOCC1 (stereo not drawn),n,n,n,n,n,n
CCCOC(=O)c1ccc(Oc2c(-c3ccc(OCC)cc3O)n[nH]c2C)cc1,n,n,n,n,n,n
